Test results published in ChEMBL document CHEMBL1932981, “Synthesis of novel 2, 5-dihydrofuran derivatives and evaluation of their anticancer activity” (Eur J Med Chem, 2012).

Legend:
Assay type in all cases: functional, cell-based; call rule not given here
HeLa = assay: Cytotoxicity against human HeLa cells after 24 hrs by MTT assay
Method in brief: (§1)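 Cell lines from the Navy Medical College, seeded at 8000 cells/well in 96-well plates. Compounds dissolved in DMSO (stock 10 g/L) and freshly diluted in medium. Dilutions were added in duplicate 24 h after seeding, with incubation continued at 37 °C. Viability read by MTT. IC50 taken as the concentration giving 50% growth inhibition, determined following NCCLS recommendations.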

A549 = assay: Cytotoxicity against human A549 cells after 24 hrs by MTT assay; details: Homo sapiens, A549, 24 h; read-out: IC50; method in brief: as §1
[1] = Cytotoxicity against human QGY7701 cells after 24 hrs by MTT assay; details: QGY7701, 24 h; method in brief: as §1
SW480 = assay: Cytotoxicity against human SW480 cells after 24 hrs by MTT assay; details: SW480, 24 h; method in brief: as §1
[2] = Homo sapiens, HeLa, 24 h, read-out: IC50

| Compound | IC50 (HeLa; [2]) [µM] | IC50 (A549) [µM] | IC50 [1] [µM] | IC50 (SW480) [µM] | IC50 (HeLa; hela) |
| --- | --- | --- | --- | --- | --- |
| C=CC1=C(C(=O)NCc2ccccc2)C(c2ccc(F)cc2)OC1 (centres undefined) | > 100 | > 100 | 67.6 | > 100 | – |
| C=CC1=C(C(=O)O)C(c2ccc(F)cc2)OC1 (centres undefined) | 67.4 | > 100 | > 100 | > 100 | – |
| C=CC1=C(C(=O)O)C(c2ccc(Cl)c(Cl)c2)OC1 (centres undefined) | 10.3 | > 100 | > 100 | > 100 | – |
| C=CC1=C(C(=O)O)C(c2ccc(OC)cc2)OC1 (centres undefined) | 44.3 | > 100 | > 100 | > 100 | – |
| C=CC1=C(C(=O)O)C(c2ccc(OC)c(OC)c2)OC1 (centres undefined) | 18 | > 100 | > 100 | > 100 | – |
| C=CC1=C(C(=O)Nc2ccccc2)C(c2ccc(F)cc2)OC1 (centres undefined) | > 100 | > 100 | 46.7 | > 100 | – |
| C=CC1=C(C(=O)Nc2cccc(C)c2)C(c2ccc(F)cc2)OC1 (centres undefined) | – | > 100 | 56.4 | > 100 | Not Active |
| C=CC1=C(C(=O)Nc2ccc(C)cc2)C(c2ccc(F)cc2)OC1 (centres undefined) | > 100 | > 100 | 59.2 | > 100 | – |
| C=CC1=C(C(=O)Nc2ccccc2OC)C(c2ccc(F)cc2)OC1 (centres undefined) | > 100 | > 100 | 52.8 | > 100 | – |
| C=CC1=C(C(=O)NCc2ccc(C)cc2)C(c2ccc(F)cc2)OC1 (centres undefined) | > 100 | > 100 | 62.1 | > 100 | – |
| C=CC1=C(C(=O)NCc2ccc(OC)c(OC)c2)C(c2ccc(F)cc2)OC1 (centres undefined) | > 100 | > 100 | 87.3 | > 100 | – |
| C=CC1=C(C(=O)NCc2ccccc2F)C(c2ccc(F)cc2)OC1 (centres undefined) | > 100 | > 100 | 51.4 | > 100 | – |
| C=CC1=C(C(=O)NCc2ccc(Cl)cc2)C(c2ccc(F)cc2)OC1 (centres undefined) | > 100 | > 100 | 36.9 | > 100 | – |
| C=CC1=C(C(=O)NCCc2ccc(F)cc2)C(c2ccc(F)cc2)OC1 (centres undefined) | > 100 | > 100 | 29.7 | 36 | – |
| C=CC1=C(C(=O)NCCc2ccccc2F)C(c2ccc(F)cc2)OC1 (centres undefined) | > 100 | > 100 | 35.1 | > 100 | – |
| C=CC1=C(C(=O)NCCc2cccc(F)c2)C(c2ccc(F)cc2)OC1 (centres undefined) | > 100 | > 100 | 59.8 | > 100 | – |
| C=CC1=C(C(=O)NCCc2cccc(OC)c2)C(c2ccc(F)cc2)OC1 (centres undefined) | – | > 100 | 87.2 | > 100 | Not Active |
| C=CC1=C(C(=O)NC2CCCCC2)C(c2ccc(F)cc2)OC1 (centres undefined) | > 100 | > 100 | 40.5 | > 100 | – |
| C=CC1=C(C(=O)NCCC)C(c2ccc(F)cc2)OC1 (centres undefined) | > 100 | > 100 | > 100 | > 100 | – |
| C=CC1=C(C(=O)NCCCCC)C(c2ccc(F)cc2)OC1 (centres undefined) | > 100 | > 100 | > 100 | > 100 | – |

| Compound | IC50 (HeLa; [2]) [µM] | IC50 (A549) [µM] | IC50 [1] [µM] | IC50 (SW480) [µM] | IC50 (HeLa; hela) |
| --- | --- | --- | --- | --- | --- |
| C=CC1=C(C(=O)NCC(C)C)C(c2ccc(F)cc2)OC1 (centres undefined) | > 100 | > 100 | > 100 | > 100 | – |
| C=CC1=C(C(=O)NC(C)(C)C)C(c2ccc(F)cc2)OC1 (centres undefined) | > 100 | > 100 | > 100 | > 100 | – |
| C=CC1=C(C(=O)Nc2ccccc2)C(c2ccc(Cl)c(Cl)c2)OC1 (centres undefined) | > 100 | > 100 | > 100 | > 100 | – |
| C=CC1=C(C(=O)Nc2ccccc2OC)C(c2ccc(Cl)c(Cl)c2)OC1 (centres undefined) | > 100 | > 100 | > 100 | > 100 | – |
| C=CC1=C(C(=O)NCc2ccccc2)C(c2ccc(Cl)c(Cl)c2)OC1 (centres undefined) | > 100 | > 100 | > 100 | > 100 | – |
| C=CC1=C(C(=O)NCCC)C(c2ccc(Cl)c(Cl)c2)OC1 (centres undefined) | > 100 | > 100 | 31.3 | > 100 | – |
| C=CC1=C(C(=O)NCCCCC)C(c2ccc(Cl)c(Cl)c2)OC1 (centres undefined) | > 100 | > 100 | > 100 | 27.5 | – |
| C=CC1=C(C(=O)NCC(C)C)C(c2ccc(Cl)c(Cl)c2)OC1 (centres undefined) | 60.1 | > 100 | > 100 | > 100 | – |
| C=CC1=C(C(=O)NC(C)(C)C)C(c2ccc(Cl)c(Cl)c2)OC1 (centres undefined) | > 100 | > 100 | > 100 | > 100 | – |
| C=CC1=C(C(=O)Nc2ccccc2)C(c2ccc(OC)cc2)OC1 (centres undefined) | > 100 | > 100 | > 100 | > 100 | – |
| C=CC1=C(C(=O)Nc2cccc(C)c2)C(c2ccc(OC)cc2)OC1 (centres undefined) | > 100 | > 100 | > 100 | > 100 | – |
| C=CC1=C(C(=O)Nc2ccc(C)cc2)C(c2ccc(OC)cc2)OC1 (centres undefined) | > 100 | > 100 | > 100 | > 100 | – |
| C=CC1=C(C(=O)Nc2ccccc2OC)C(c2ccc(OC)cc2)OC1 (centres undefined) | > 100 | > 100 | > 100 | > 100 | – |
| C=CC1=C(C(=O)Nc2ccc(OCC)cc2)C(c2ccc(OC)cc2)OC1 (centres undefined) | > 100 | 17.6 | > 100 | > 100 | – |
| C=CC1=C(C(=O)NCc2ccccc2)C(c2ccc(OC)cc2)OC1 (centres undefined) | > 100 | > 100 | > 100 | 39.5 | – |
| C=CC1=C(C(=O)NCc2ccc(C)cc2)C(c2ccc(OC)cc2)OC1 (centres undefined) | 15.8 | > 100 | 43.1 | 31.7 | – |
| C=CC1=C(C(=O)NCc2ccc(OC)c(OC)c2)C(c2ccc(OC)cc2)OC1 (centres undefined) | > 100 | > 100 | > 100 | 13.5 | – |
| C=CC1=C(C(=O)NCc2ccccc2F)C(c2ccc(OC)cc2)OC1 (centres undefined) | > 100 | > 100 | > 100 | > 100 | – |
| C=CC1=C(C(=O)NCc2ccc(Cl)cc2)C(c2ccc(OC)cc2)OC1 (centres undefined) | > 100 | > 100 | > 100 | > 100 | – |
| C=CC1=C(C(=O)NCCc2ccc(F)cc2)C(c2ccc(OC)cc2)OC1 (centres undefined) | > 100 | > 100 | > 100 | > 100 | – |

| Compound | IC50 (HeLa; [2]) [µM] | IC50 (A549) [µM] | IC50 [1] [µM] | IC50 (SW480) [µM] | IC50 (HeLa; hela) |
| --- | --- | --- | --- | --- | --- |
| C=CC1=C(C(=O)NCCc2ccccc2F)C(c2ccc(OC)cc2)OC1 (centres undefined) | 37.5 | > 100 | > 100 | > 100 | – |
| C=CC1=C(C(=O)NCCc2cccc(F)c2)C(c2ccc(OC)cc2)OC1 (centres undefined) | 31.4 | > 100 | > 100 | > 100 | – |
| C=CC1=C(C(=O)NCCc2cccc(OC)c2)C(c2ccc(OC)cc2)OC1 (centres undefined) | > 100 | > 100 | > 100 | > 100 | – |
| C=CC1=C(C(=O)NC2CCCCC2)C(c2ccc(OC)cc2)OC1 (centres undefined) | 24.8 | > 100 | > 100 | > 100 | – |
| C=CC1=C(C(=O)NCCC)C(c2ccc(OC)cc2)OC1 (centres undefined) | 14 | > 100 | > 100 | > 100 | – |
| C=CC1=C(C(=O)NCCCCC)C(c2ccc(OC)cc2)OC1 (centres undefined) | > 100 | 36.5 | > 100 | > 100 | – |
| C=CC1=C(C(=O)NCC(C)C)C(c2ccc(OC)cc2)OC1 (centres undefined) | > 100 | > 100 | > 100 | > 100 | – |
| C=CC1=C(C(=O)NC(C)(C)C)C(c2ccc(OC)cc2)OC1 (centres undefined) | > 100 | > 100 | > 100 | > 100 | – |
| C=CC1=C(C(=O)Nc2ccccc2)C(c2ccc(OC)c(OC)c2)OC1 (centres undefined) | 5.03 | > 100 | > 100 | 45.1 | – |
| C=CC1=C(C(=O)NCc2ccccc2)C(c2ccc(OC)c(OC)c2)OC1 (centres undefined) | > 100 | > 100 | > 100 | > 100 | – |
| C=CC1=C(C(=O)NCc2ccc(C)cc2)C(c2ccc(OC)c(OC)c2)OC1 (centres undefined) | > 100 | > 100 | 69.1 | > 100 | – |
| C=CC1=C(C(=O)NCc2ccc(Cl)cc2)C(c2ccc(OC)c(OC)c2)OC1 (centres undefined) | > 100 | > 100 | > 100 | > 100 | – |
| C=CC1=C(C(=O)NC2CCCCC2)C(c2ccc(OC)c(OC)c2)OC1 (centres undefined) | 5.54 | > 100 | 7.49 | 19.1 | – |
| C=CC1=C(C(=O)NCCC)C(c2ccc(OC)c(OC)c2)OC1 (centres undefined) | > 100 | > 100 | > 100 | > 100 | – |
| C=CC1=C(C(=O)N2CCN(c3ccccc3OC)CC2)C(c2ccc(OC)cc2)OC1 (centres undefined) | > 100 | 23 | 23.6 | > 100 | – |
| C=CC1=C(C(=O)N2CCN(c3cccc(OC)c3)CC2)C(c2ccc(OC)cc2)OC1 (centres undefined) | 15.3 | 20.7 | 17.9 | 25 | – |
| C=CC1=C(C(=O)N2CCN(c3cccc(C)c3C)CC2)C(c2ccc(OC)cc2)OC1 (centres undefined) | > 100 | 10.3 | > 100 | 44.1 | – |
| C=CC1=C(C(=O)N2CCN(c3ccccc3Cl)CC2)C(c2ccc(OC)cc2)OC1 (centres undefined) | > 100 | 35.3 | > 100 | 13.1 | – |
| C=CC1=C(C(=O)N2CCN(c3cccc(Cl)c3)CC2)C(c2ccc(OC)cc2)OC1 (centres undefined) | > 100 | 26.8 | > 100 | > 100 | – |
| O=c1[nH]cc(F)c(=O)[nH]1 [FLUOROURACIL] | 16.3 | – | 14.3 | 15.7 | – |
